Experiments:
MCF7 = experiment: Cytotoxicity against human MCF7 cells after 48 hrs; assay type: functional, cell-based; details: MCF7, 48 h
Summary of the method: (§1)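 Cells grown in MEM (Earle's salts, L-glutamine) with 10% FBS, vitamins, amino acids, pyruvate, penicillin/streptomycin at 37 °C, 5% CO2. 5 × 10³ cells/well adhered 16 h, then increasing concentrations in DMSO (final 0.5% v/v) for 48 h. Resazurin fluorescence read at ex 530/em 590 nm; survival vs control wells after blank subtraction. Three experiments in triplicate; IC50 as mean ± standard deviation.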

A549 = experiment: Cytotoxicity against human A549 cells after 48 hrs; assay type: functional, cell-based; details: A549, 48 h; summary of the method: as §1
DLD-1 = experiment: Cytotoxicity against human DLD1 cells after 48 hrs; assay type: functional, cell-based; details: DLD-1, 48 h; summary of the method: as §1
PC-3 = experiment: Cytotoxicity against human PC3 cells after 48 hrs; assay type: functional, cell-based; details: PC-3, 48 h; summary of the method: as §1
[1] = Cytotoxicity against human WS1 cells after 48 hrs; assay type: cell-based; details: WS1, 48 h

`C=C(C)[C@@H]1CC[C@]2(CO[C@@H]3O[C@@H](C)[C@H](O)[C@@H](O)[C@H]3O)CC[C@]3(C)[C@H](CC[C@@H]4[C@@]5(C)CC[C@H](O[C@@H]6O[C@@H](C)[C@H](O)[C@@H](O)[C@H]6O)C(C)(C)[C@@H]5CC[C@]43C)[C@@H]12` showed an IC50 (MCF7) of 1.7 µM, an IC50 (A549) of 1.9 µM and an IC50 (DLD-1) of 1.9 µM. For the same compound, the IC50 (PC-3) was 1.8 µM and the IC50 [1] was 1.3 µM.

Work on `C=C(C)[C@@H]1CC[C@]2(C(=O)O)CC[C@]3(C)[C@H](CC[C@@H]4[C@@]5(C)CC[C@H](O)C(C)(C)[C@@H]5CC[C@]43C)[C@@H]12` [BETULINIC ACID] yielded an IC50 (MCF7) of 41 µM, an IC50 (A549) of 10.3 µM and an IC50 (DLD-1) of 15 µM. For the same compound, the IC50 (PC-3) was 40 µM and the IC50 [1] was 12 µM.

`C=C(C)[C@@H]1CC[C@]2(C(=O)O[C@@H]3O[C@H](CO)[C@@H](O)[C@H](O)[C@H]3O)CC[C@]3(C)[C@H](CC[C@@H]4[C@@]5(C)CC[C@H](O[C@@H]6O[C@@H](C)[C@H](O)[C@@H](O)[C@H]6O)C(C)(C)[C@@H]5CC[C@]43C)[C@@H]12` showed an IC50 (MCF7) of 5.7 µM, an IC50 (A549) of 23 µM and an IC50 (DLD-1) of 11 µM. For the same compound, the IC50 (PC-3) was 11.2 µM and the IC50 [1] was 9 µM.

In the case of `C=C(C)[C@@H]1CC[C@]2(CO[C@@H]3O[C@H](CO)[C@@H](O)[C@H](O)[C@H]3O)CC[C@]3(C)[C@H](CC[C@@H]4[C@@]5(C)CC[C@H](O)C(C)(C)[C@@H]5CC[C@]43C)[C@@H]12`, the IC50 (MCF7) is reported as > 100 µM, the IC50 (A549) is reported as > 100 µM and the IC50 (DLD-1) is reported as > 100 µM. The IC50 (PC-3) was > 100 µM and the IC50 [1] was > 100 µM.

For `C=C(C)[C@@H]1CC[C@]2(C(=O)O[C@@H]3O[C@H](CO)[C@@H](O)[C@H](O)[C@H]3O)CC[C@]3(C)[C@H](CC[C@@H]4[C@@]5(C)CC[C@H](O[C@@H]6O[C@H](CO)[C@@H](O)[C@H](O)[C@H]6O)C(C)(C)[C@@H]5CC[C@]43C)[C@@H]12`, the IC50 (MCF7) was 20 µM, the IC50 (A549) was > 100 µM and the IC50 (DLD-1) was > 100 µM. For the same compound, the IC50 (PC-3) was 66 µM and the IC50 [1] was 35 µM.

For `C=C(C)[C@@H]1CC[C@]2(CO[C@@H]3O[C@H](CO)[C@@H](O)[C@H](O)[C@H]3O)CC[C@]3(C)[C@H](CC[C@@H]4[C@@]5(C)CC[C@H](O[C@@H]6O[C@H](CO)[C@@H](O)[C@H](O)[C@H]6O)C(C)(C)[C@@H]5CC[C@]43C)[C@@H]12`, the IC50 (MCF7) was 14.5 µM, the IC50 (A549) was > 100 µM and the IC50 (DLD-1) was 27 µM. The IC50 (PC-3) was > 100 µM and the IC50 [1] was 20 µM.

With `C=C(C)[C@@H]1CC[C@]2(C(=O)O[C@@H]3O[C@H](CO)[C@@H](O)[C@H](O)[C@H]3O)CC[C@]3(C)[C@H](CC[C@@H]4[C@@]5(C)CC[C@H](O)C(C)(C)[C@@H]5CC[C@]43C)[C@@H]12` the IC50 (MCF7) was > 100 µM, the IC50 (A549) was > 100 µM and the IC50 (DLD-1) was > 100 µM. The IC50 (PC-3) was > 100 µM and the IC50 [1] was > 100 µM.

Work on `COc1cc([C@@H]2c3cc4c(cc3[C@@H](O[C@@H]3O[C@@H]5CO[C@@H](C)O[C@H]5[C@H](O)[C@H]3O)[C@H]3COC(=O)[C@H]23)OCO4)cc(OC)c1O` [ETOPOSIDE] yielded an IC50 (MCF7) of 0.7 µM, an IC50 (A549) of 1.2 µM and an IC50 (DLD-1) of 27 µM. For the same compound, the IC50 (PC-3) was 1.7 µM and the IC50 [1] was 34 µM.

`C=C(C)[C@@H]1CC[C@]2(CO[C@@H]3O[C@H](CO)[C@@H](O)[C@H](O)[C@H]3O)CC[C@]3(C)[C@H](CC[C@@H]4[C@@]5(C)CC[C@H](O[C@@H]6O[C@@H](C)[C@H](O)[C@@H](O)[C@H]6O)C(C)(C)[C@@H]5CC[C@]43C)[C@@H]12` showed an IC50 (MCF7) of 9 µM, an IC50 (A549) of 16.8 µM and an IC50 (DLD-1) of 10.6 µM. For the same compound, the IC50 (PC-3) was 6.9 µM and the IC50 [1] was 5.3 µM.

`C=C(C)[C@@H]1CC[C@]2(C(=O)O[C@@H]3O[C@H](CO)[C@@H](O)[C@H](O)[C@H]3O)CC[C@]3(C)[C@H](CC[C@@H]4[C@@]5(C)CC[C@H](O[C@@H]6OC[C@H](O)[C@H](O)[C@H]6O)C(C)(C)[C@@H]5CC[C@]43C)[C@@H]12` showed an IC50 (MCF7) of 23 µM, an IC50 (A549) of 76 µM and an IC50 (DLD-1) of 60 µM. The IC50 (PC-3) was 68 µM and the IC50 [1] was 50 µM.

Work on `C=C(C)[C@@H]1CC[C@]2(CO)CC[C@]3(C)[C@H](CC[C@@H]4[C@@]5(C)CC[C@H](O)C(C)(C)[C@@H]5CC[C@]43C)[C@@H]12` [BETULIN] yielded an IC50 (MCF7) of 23.3 µM, an IC50 (A549) of 3.8 µM and an IC50 (DLD-1) of 6.6 µM. It also gave an IC50 (PC-3) of 17.9 µM and an IC50 [1] of 3.6 µM.

With `C=C(C)[C@@H]1CC[C@]2(CO[C@@H]3O[C@H](CO)[C@@H](O)[C@H](O)[C@H]3O)CC[C@]3(C)[C@H](CC[C@@H]4[C@@]5(C)CC[C@H](O[C@@H]6OC[C@H](O)[C@H](O)[C@H]6O)C(C)(C)[C@@H]5CC[C@]43C)[C@@H]12` the IC50 (MCF7) was 9.5 µM, the IC50 (A549) was > 100 µM and the IC50 (DLD-1) was 19 µM. It also gave an IC50 (PC-3) of 5.3 µM and an IC50 [1] of 4.5 µM.

For `C=C(C)[C@@H]1CC[C@]2(C(=O)O[C@@H]3O[C@@H](C)[C@H](O)[C@@H](O)[C@H]3O)CC[C@]3(C)[C@H](CC[C@@H]4[C@@]5(C)CC[C@H](O[C@@H]6O[C@@H](C)[C@H](O)[C@@H](O)[C@H]6O)C(C)(C)[C@@H]5CC[C@]43C)[C@@H]12`, the IC50 (MCF7) was 6 µM, the IC50 (A549) was 7.2 µM and the IC50 (DLD-1) was 7.3 µM. It also gave an IC50 (PC-3) of 7.2 µM and an IC50 [1] of 4.9 µM.

From ChEMBL document CHEMBL1151813, “Synthesis and cytotoxicity of bidesmosidic betulin and betulinic acid saponins” (J Nat Prod, 2009)
